Assay results as given in publication PMC8255191 (European Journal of Medicinal Chemistry, 2021).
Several values for one entry are separate records, joined by “and”; a condition that tells them apart may be missing. Identical values can stand only once. Like-named read-outs stand apart in the source and are kept apart here.

Tests used:
[1] = target: ZIKV NS5: full length ZIKV protein (Zika virus, UniProt A0A024B7W1); assay: In vitro polymerase assay; format: biochemical; settings: read-out: IC50 ZIKV NS5, polymerase activity
[2] = target: D2pol: polymerase domain of dengue 2 virus (Dengue virus type 2, UniProt P14340); assay: In vitro polymerase assay; format: biochemical; settings: read-out: IC50 D2pol; polymerase activity
[3] = target: D2 NS5: full length DENV protein (Dengue virus type 2, UniProt P14340); assay: In vitro polymerase assay; format: biochemical, dengue 2 virus; settings: read-out: IC50 D2 NS5, polymerase activity
DENV-2 [4] = settings: read-out: IC50 DENV-2; cited from earlier work
ZIKV [5] = settings: read-out: IC50 ZIKV; cited from earlier work
[6] = Cytotoxicity, CellTiter-Glo 2.0 luminescent cell viability assay; format: cell-based; settings: human, Huh7 cells
ZIKV [7] = assay: In vitro resistance selection in Huh7 cells, NS3/NS5 population sequencing; format: cell-based, Zika virus (H/PF/2013)
[8] = Stability towards oxidative stress; format: physicochemical; settings: 40 mM H2O2 in ethanol, argon atmosphere; data not shown
[9] = system: Dengue, Zika, West Nile and Influenza A viruses; assay: Antiviral activity, range over the tested viruses; format: cell-based; settings: read-out: IC50 (range over viruses)
[10] = system: influenza A virus strains PR8 H1N1, pandemic 2009H1N1, avian Ulster H7N1; format: cell-based
PR8 H1N1 = assay: Time-of-addition, In Cell Western of hemagglutinin; format: cell-based, Influenza A virus
DENV = assay: In vitro resistance selection in Huh7 cells, NS3/NS5 population sequencing; format: cell-based, Dengue virus serotype 2 (New Guinea C)
[11] = system: DENV NS3 and NS5 proteins; format: cell-based, DENV-2; settings: for expression of NS5 protein: 6i 50 μM (p ≤ 0.0001 at 16 h), Sofosbuvir 100 μM (from 12 h, p ≤ 0.01); for expression of NS3 protein: 6i 50 μM (p ≤ 0.05 at 12 h), Sofosbuvir 100 μM (from 12 h, p ≤ 0.05)
[12] = ABTS radical decolorization assay; format: physicochemical; settings: 10 μM-1 mM, 10 min; Fig. 2
Outline: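 ABTS radical cation solution, diluted 1:100 in ethanol to an absorbance of 0.70 (±0.02) at 734 nm, serves as the control solution. Test compound or ascorbic acid reference, dissolved in DMSO at 10 μM, 50 μM, 0.1 mM, 0.2 mM, 0.5 mM or 1 mM, is added. A734 is read after exactly 10 min, and %scavenging = [(A0 − As)/A0] × 100, with the control run in each assay.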

SARS-CoV-2 = settings: SARS-CoV-2, Calu-3; literature value in parenthesis; cited from earlier work
DENV-2 [13] = assay: Plaque reduction assay; format: cell-based, Dengue virus serotype 2 (New Guinea C); settings: Dengue virus, DENV2, read-out: DENV-2 IC50

ZIKV NS5: full length ZIKV protein, sequence (A0A024B7W1 2521-3423 limits assumed): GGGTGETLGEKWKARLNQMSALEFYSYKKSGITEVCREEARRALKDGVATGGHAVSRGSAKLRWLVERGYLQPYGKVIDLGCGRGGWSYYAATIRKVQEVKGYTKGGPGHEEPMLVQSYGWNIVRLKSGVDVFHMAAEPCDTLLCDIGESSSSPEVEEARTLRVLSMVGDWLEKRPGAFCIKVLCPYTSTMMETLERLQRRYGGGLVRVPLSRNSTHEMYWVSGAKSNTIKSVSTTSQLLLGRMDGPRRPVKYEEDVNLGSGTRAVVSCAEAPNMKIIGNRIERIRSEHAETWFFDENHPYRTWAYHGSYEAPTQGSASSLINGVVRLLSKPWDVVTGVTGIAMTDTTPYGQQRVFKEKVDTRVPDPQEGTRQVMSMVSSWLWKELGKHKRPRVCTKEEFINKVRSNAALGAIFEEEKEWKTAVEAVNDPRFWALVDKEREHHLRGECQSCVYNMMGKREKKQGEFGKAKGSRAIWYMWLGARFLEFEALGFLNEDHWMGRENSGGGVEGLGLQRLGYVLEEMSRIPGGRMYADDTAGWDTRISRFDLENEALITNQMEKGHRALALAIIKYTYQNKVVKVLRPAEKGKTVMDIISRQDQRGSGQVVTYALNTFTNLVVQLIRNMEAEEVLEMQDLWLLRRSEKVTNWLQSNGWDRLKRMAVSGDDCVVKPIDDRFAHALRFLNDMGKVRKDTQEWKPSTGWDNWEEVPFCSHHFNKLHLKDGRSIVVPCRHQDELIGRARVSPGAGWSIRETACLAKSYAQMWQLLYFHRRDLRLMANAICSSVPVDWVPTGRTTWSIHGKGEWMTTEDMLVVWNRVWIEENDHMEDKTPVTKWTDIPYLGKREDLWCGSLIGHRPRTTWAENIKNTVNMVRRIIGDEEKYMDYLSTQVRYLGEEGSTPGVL

With `Nc1ncnc2c1ncn2[C@@H]1O[C@H](COP(=O)(O)OP(=O)(O)OP(=O)(O)O)C[C@H]1O` [3'dATP] as the molecule, how does the IC50 [1] read?
The IC50 was 1 ± 0.2 µM.

And the IC50 [2]?
The IC50 was 0.27 ± 0.03 µM.

And the IC50 [3]?
The IC50 was 0.32 ± 0.05 µM.

With `Oc1cccc(Nc2nc(NCCOc3ccccc3)nc3[nH]cnc23)c1` [Compound 3] as the molecule, how does the IC50 (DENV-2 [4]) read?
Its IC50 is 10 µM.

What about the IC50 (ZIKV [5]) of the same molecule?
Its IC50 is 16.7 µM.

For `Fc1cccc(Nc2nc(NCCOc3ccccc3)nc3[nH]cnc23)c1` [Compound 6c, N6-(3-fluorophenyl)-N2-(2-phenoxyethyl)-9H-purine-2,6-diamine], which CC50 [6] is on record?
The CC50 was > 200 µM.

Which CC50 [6] does the source give for `CNc1nc(Nc2cccc(C(=O)OC)c2)c2nc[nH]c2n1` [Compound 6d, Methyl 3-((2-(methylamino)-9H-purin-6 yl)amino)benzoate] here?
The CC50 was > 200 µM.

With `COC(=O)c1cccc(Nc2nc(NCCO)nc3[nH]cnc23)c1` [Compound 6e, Methyl 3-((2-((2-hydroxyethyl)amino)-9H-purin-6-yl)amino)benzoate] as the molecule, how does the CC50 [6] read?
Its CC50 is > 200 µM.

For `CNc1nc(Nc2cccc(C(F)(F)F)c2)c2nc[nH]c2n1` [Compound 6g, N2-methyl-N6-(3-(trifluoromethyl)phenyl)-9H-purine-2,6-diamine], which CC50 [6] is on record?
Its CC50 is > 200 µM.

With `FC(F)(F)c1cccc(Nc2nc(NCCOc3ccccc3)nc3[nH]cnc23)c1` [Compound 6i, N [2]-(2-phenoxyethyl)-N [6]-(3-(trifluoromethyl)phenyl)-9H-purine-2,6-diamine] as the molecule, how does the “dpi (days post infection to 80% CPE)” value (ZIKV [7]; 6i 15 μM) read?
Its value is 8 days.

What about the “dpi (days post infection to 80% CPE)” value (ZIKV [7]; 6i 30 μM) of the same molecule?
The value was 5 days.

What about the “dpi (days post infection to 80% CPE)” value (ZIKV [7]; 6i 60 μM) of the same molecule?
The value was 5 days.

And the “dpi (days post infection to 80% CPE)” value (ZIKV [7]; 6i 120 μM)?
Its value is 5 days.

And the CC50 [6]?
Its CC50 is > 200 µM.

What about the “stability towards oxidative stress” value [8] of the same molecule?
Its value is “stable for days”.

And the IC50 [9]?
The IC50 was 0.5 to 5.3 µM.

What about the “inhibition of viral protein expression” value [10] of the same molecule?
Its value is 20–26% and 28–45%.

What about the “effect on HA expression” value (PR8 H1N1) of the same molecule?
The value was “not quite effective”.

And the “dpi (days post infection to 80% CPE)” value (DENV; 6i 15 μM)?
Its value is 6 days.

And the “dpi (days post infection to 80% CPE)” value (DENV; 6i 30 μM)?
The value was 7 days.

And the “dpi (days post infection to 80% CPE)” value (DENV; 6i 60 μM)?
Its value is 5 days.

And the “dpi (days post infection to 80% CPE)” value (DENV; 6i 120 μM)?
The value was 5 days and 9 days.

What about the “expression of NS5 protein” value [11] of the same molecule?
The value was “significantly reduced”.

And the “expression of NS3 protein” value [11]?
The value was “significantly reduced”.

And the “MCC NS3/NS5 (Manders' colocalization coefficient)” value ([11]; 6i 50 μM, 16 h post infection, untreated control 0.726 ± 0.135)?
The value was 0.404 ± 0.106.

What about the “MCC NS5/NS3 (Manders' colocalization coefficient)” value ([11]; 6i 50 μM, 16 h post infection, untreated control 0.752 ± 0.125) of the same molecule?
The value was 0.397 ± 0.101.

And the “radical scavenging activity (% inhibition of the ABTS absorbance at 734 nm)” value [12]?
Its value is “not observed”.

Which CC50 [6] does the source give for `Oc1ccc(Nc2nc(NCCOc3ccccc3)nc3[nH]cnc23)cc1O` [Compound 6j, 4-((2-((2-phenoxyethyl)amino)-9H-purin-6-yl)amino)benzene-1,2-diol] here?
Its CC50 is > 200 µM.

Which CC50 [6] does the source give for `CNc1nc(Nc2cccc(C(=O)O)c2)c2nc[nH]c2n1` [Compound 6l, 3-((2-(methylamino)-9H-purin-6-yl)amino)benzoic acid] here?
The CC50 was > 200 µM.

For `O=C(O)c1cccc(Nc2nc(NCCOc3ccccc3)nc3[nH]cnc23)c1` [Compound 6m, 3-((2-((2-phenoxyethyl)amino)-9H-purin-6-yl)amino)benzoic acid], which CC50 [6] is on record?
The CC50 was > 200 µM.

Which “stability towards oxidative stress” value [8] does the source give for `Fc1cccc(NNc2nc(NCCOc3ccccc3)nc3[nH]cnc23)c1` [Compound 10a, 6-(2-(3-fluorophenyl) hydrazinyl)-N-(2-phenoxyethyl)-9H-purin-2-amine] here?
The value was “quickly converted into 11a”.

What about the “radical scavenging activity (% inhibition of the ABTS absorbance at 734 nm)” value [12] of the same molecule?
Its value is “clear concentration-dependent radical scavenging activity”.

Which “stability towards oxidative stress” value [8] does the source give for `Fc1cccc(/N=N/c2nc(NCCOc3ccccc3)nc3[nH]cnc23)c1` [Compound 11a, 6-((3-fluorophenyl)diazenyl)-N-(2-phenoxyethyl)-9H-purin-2-amine] here?
Its value is “stable for days”.

What about the “radical scavenging activity (% inhibition of the ABTS absorbance at 734 nm)” value [12] of the same molecule?
The value was “not observed”.

For `CCC(CC)COC(=O)[C@H](C)N[P@](=O)(OC[C@H]1O[C@@](C#N)(c2ccc3c(N)ncnn23)[C@H](O)[C@@H]1O)Oc1ccccc1` [RMD], which IC50 (SARS-CoV-2) is on record?
Its IC50 is 0.28 µM.

Which CC50 [6] does the source give for `NC(=O)c1ncn([C@@H]2O[C@H](CO)[C@@H](O)[C@H]2O)n1` [Ribavirin, reference compound] here?
Its CC50 is > 200 µM.

What does the source list for `CC(C)OC(=O)[C@H](C)N[P@](=O)(OC[C@H]1O[C@@H](n2ccc(=O)[nH]c2=O)[C@](C)(F)[C@@H]1O)Oc1ccccc1` [Sofosbuvir, reference compound]?
CC50 [6]: > 200 µM; IC50 (DENV-2 [13]): 3.8 µM; expression of NS5 protein [11]: significantly reduced; expression of NS3 protein [11]: significantly reduced
